Experimental data published in ChEMBL document CHEMBL1132222, “Lamellarin alpha 20-sulfate, an inhibitor of HIV-1 integrase active against HIV-1 virus in cell culture” (J Med Chem, 1999).
Where “and” joins values, the source holds several entries; their conditions need not be identical. Equal entries are not always repeated. Calls of active or inactive are those of the source. The calls are words filed in the database; no cut-off is given here.

What was measured:
[1] = test system: Molluscum contagiosum virus; test: The relaxation activity of MCV topoisomerase was assayed at 170 electrophoresis; No Inhibition; assay type: functional, organism-based
How it was run: (§1)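 Type 1B topoisomerase of molluscum contagiosum virus; relaxation of supercoiled plasmid DNA monitored by mobility shift on agarose gel electrophoresis.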

[2] = test system: Human immunodeficiency virus 1; test: The compound was tested in vitro for inhibition of PIC (preintegrated complexes) from HIV-1 infected cells; assay type: functional
How it was run: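 Preintegration complexes isolated from HIV-1-infected cells used as integration source; mixed with naked DNA target and incubated 37 °C for 1 h in presence of compound.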

[3] = target: Human immunodeficiency virus type 1 integrase (Human immunodeficiency virus 1, UniProt Q7ZJM1); test: Inhibitory activity against integrase as yield of terminal cleavage products
Human immunodeficiency virus type 1 integrase, sequence (Q7ZJM1 whole entry): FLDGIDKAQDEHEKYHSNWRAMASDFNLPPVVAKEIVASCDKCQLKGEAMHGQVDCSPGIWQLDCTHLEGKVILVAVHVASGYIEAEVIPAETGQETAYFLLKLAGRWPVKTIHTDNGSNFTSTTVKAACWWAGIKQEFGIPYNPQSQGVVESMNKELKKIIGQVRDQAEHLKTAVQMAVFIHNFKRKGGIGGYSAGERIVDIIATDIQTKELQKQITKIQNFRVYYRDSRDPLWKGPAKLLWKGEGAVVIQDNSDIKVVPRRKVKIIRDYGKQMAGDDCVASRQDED
How it was run: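 Purified HIV-1 integrase incubated with an end-labeled substrate oligonucleotide across a compound titration. Products separated by electrophoresis and visualized by autoradiography; terminal cleavage product quantitated relative to positive control without inhibitor.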

[4] = The compound was tested for toxicity using MTT cytotoxicity assay in Hela cell culture, activity expressed as LD50 value.; assay type: cell-based; conditions: human, HeLa cells; read-out: LD50 (the source's name)
How it was run: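 HeLa cells in culture exposed to a range of compound concentrations; viability read out with MTT dye; LD50 derived from the concentration series.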

[5] = test system: Molluscum contagiosum virus; test: The relaxation activity of MCV topoisomerase was assayed at 100 electrophoresis; No Inhibition; assay type: functional, organism-based
How it was run: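 Counterscreen against the type 1B topoisomerase of molluscum contagiosum virus (MCV). Relaxation of supercoiled plasmid DNA was followed by the change in its mobility on agarose gel electrophoresis, with compound present.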

[6] = test system: Molluscum contagiosum virus; test: The relaxation activity of MCV topoisomerase was assayed at 500 electrophoresis; No Inhibition; assay type: functional, organism-based; how it was run: as §1

SMILES | inhibition [1] | IC50 [2] [µM] | IC50 [3] | CC50 [4] [µM] | inhibition [5] | inhibition [6]
COc1ccc(-c2c3c4cc(OC)c(OS(=O)(=O)O)cc4oc(=O)c3n3ccc4cc(OC)c(OC)cc4c23)cc1O | inactive | 88 | 16 µM and 22 µM | 274 |  | 
COc1ccc(-c2c3c4cc(OC)c(O)cc4oc(=O)c3n3ccc4cc(O)c(OC)cc4c23)cc1O |  |  | 18 µM and 19 µM | 5 | inactive | 
COc1ccc(-c2c3n(c4c(=O)oc5cc(O)c(OC)cc5c24)CCc2c-3cc(OC)c(OC)c2OC)cc1O |  |  | 27 µM and 24 µM | 27 | inactive | 
COc1ccc(-c2c3n(c4c(=O)oc5cc(OS(=O)(=O)O)c(OC)cc5c24)CCc2cc(OC)c(OC)cc2-3)cc1O |  |  | 34 µM and 25 µM | 145 |  | inactive
COc1ccc(-c2c3c4cc(OC)c(O)cc4oc(=O)c3n3ccc4c(OC)c(OC)c(OC)cc4c23)cc1O | inactive |  | 19 µM and 14 µM | 28 |  | 
COc1ccc(-c2c3n(c4c(=O)oc5cc(OS(=O)(=O)O)c(OC)cc5c24)C(O)Cc2c-3cc(OC)c(OC)c2OC)cc1O (centres undefined) |  |  | 73 µM and 51 µM | 130 |  | inactive
